Laboratory results reported in ChEMBL document CHEMBL4261600 (Eur J Med Chem, 2018).
Calls of active or inactive are those of the source.

Assays:
[1] = target: Mitogen-activated protein kinase 11 (Homo sapiens) (UniProt Q15759); assay: Binding affinity to wild-type human full length p38-beta (M1 to Q364 residues) expressed in bacterial expression system assessed as remaining unbound target protein level at 1000 nM by Kinomescan method relative to control
Summary of the method: (§1)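 Profiled in a KINOMEscan binding panel with the inhibitor at a single concentration of 1 μM. Binding to each kinase was read out as percent of control, relative to a DMSO control. Strong binders were defined as those with a percent control value below 1.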

Homo sapiens = species on record: Homo sapiens; assay: Induction of apoptosis in human MEC1 cells assessed as decrease in MCL-1 level after 2 hrs by immunoblotting analysis; type: functional, cell-based
[2] = test system: Tyrosine-protein kinase ABL1 (Homo sapiens), P00519 [F317L]; assay: Binding affinity to human non-phosphorylated ABL1 F317L mutant (S229 to K512 residues) expressed in mammalian expression system assessed as remaining unbound target protein level at 1000 nM by Kinomescan method relative to control
Summary of the method: (§2)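 KINOMEscan competition-binding profiling across the panel of 468 kinases and mutants, with inhibitor tested at 1 μM. Binding is expressed as percent of control, with DMSO as the reference control.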

[3] = target: Activin receptor type-1B (Homo sapiens) (UniProt P36896); assay: Binding affinity to wild-type human ACVR1B (S187 to I505 residues) expressed in bacterial expression system assessed as remaining unbound target protein level at 1000 nM by Kinomescan method relative to control
Summary of the method: (§3)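 Single-point competition binding screen across a panel of 468 kinases and mutants, with the inhibitor at 1 μM. Binding is read out as percent of a DMSO control, and targets below 1 percent control were classed as strong binders.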

MV4-11 [4] = assay: Induction of apoptosis in human MV4-11 cells assessed as decrease in BCL-2 level up to 3 uM after 2 hrs by immunoblotting analysis; type: functional, cell-based
[5] = AUC (0 to t) in beagle dog at 10 mg/kg, po by LC-MS/MS analysis; type: ADME, organism-based, Canis lupus familiaris; conditions: in vivo
Summary of the method: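 Non-compartmental PK. Male SD rats 190-210 g, mice and beagle dogs acclimatized one week, fasted 12 h with water, split into iv and po groups (mice 48, rats 6, dogs 6). iv 3/3/2 mg/kg (mice/rats/dogs); po 10/20/10 mg/kg; vehicle DMSO in 5% glucose water. Blood at 2 or 5 to 720 min; plasma protein-precipitated with methanol, caffeine internal standard, LC-MS/MS.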

[6] = target: Mitogen-activated protein kinase kinase kinase 19 (Homo sapiens) (UniProt Q56UN5); assay: Binding affinity to wild-type human partial length YSK4 (T1019 to H1328 residues) expressed in mammalian expression system assessed as remaining unbound target protein level at 1000 nM by Kinomescan method relative to control
[7] = target: Serine/threonine-protein kinase PRP4 homolog (Homo sapiens) (UniProt Q13523); assay: Binding affinity to wild-type human partial length PRP4 (D657 to I1007 residues) expressed in bacterial expression system assessed as remaining unbound target protein level at 1000 nM by Kinomescan method relative to control
[8] = target: Ephrin type-A receptor 5 (Homo sapiens) (UniProt P54756); assay: Binding affinity to wild-type human partial length EPHA5 (T627 to V930 residues) expressed in bacterial expression system assessed as remaining unbound target protein level at 1000 nM by Kinomescan method relative to control
MV4-11 [9] = assay: Antiproliferative activity against human MV4-11 cells after 72 hrs by Celltiter-Glo assay; type: functional; conditions: MV4-11, 72 h
Summary of the method: (§4)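 Cells seeded at 3000/well in 96-well plates, exposed to serially diluted compound for 72 h at 37 °C, 5% CO2. Viability read by CellTiter-Glo luminescence and normalized to DMSO control. GI50 derived from curve fit, mean of three independent measurements. Culture media: DMEM/10% FBS for adherent lines; IMDM for MV4-11 and MEC-1/2; RPMI 1640 for suspension lines and CHL.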

[10] = Cmax in Sprague-Dawley rat at 20 mg/kg, po by LC-MS/MS analysis; type: ADME, organism-based; set-up: dose 20 mg/kg, route oral; conditions: in vivo
[11] = target: Cyclin-dependent kinase 5 (Homo sapiens) (UniProt Q00535); assay: Binding affinity to wild-type human full length CDK5 (M1 to P292 residues) expressed in bacterial expression system assessed as remaining unbound target protein level at 1000 nM by Kinomescan method relative to control
Summary of the method: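 KINOMEscan competitive binding profile at 1 μM inhibitor. Remaining target binding reported as percent of DMSO control.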

[12] = target: Calcium/calmodulin-dependent protein kinase type 1B (Homo sapiens) (UniProt Q6P2M8); assay: Binding affinity to wild-type human partial length CAMK1B (W9 to A311 residues) expressed in mammalian expression system assessed as remaining unbound target protein level at 1000 nM by Kinomescan method relative to control; summary of the method: as §1
[13] = test system: Hepatocyte growth factor receptor (Homo sapiens), P08581 [Y1235D]; assay: Binding affinity to human partial length MET Y1235D mutant (D1010 to S1367 residues) expressed in bacterial expression system assessed as remaining unbound target protein level at 1000 nM by Kinomescan method relative to control; summary of the method: as §2
[14] = target: Serine/threonine-protein kinase tousled-like 1 (Homo sapiens) (UniProt Q9UKI8); assay: Binding affinity to wild-type human partial length TLK1 (K447 to A754 residues) expressed in bacterial expression system assessed as remaining unbound target protein level at 1000 nM by Kinomescan method relative to control
[15] = MRT (0 to t) in beagle dog at 10 mg/kg, po by LC-MS/MS analysis; type: ADME, organism-based, Canis lupus familiaris; conditions: in vivo
[16] = target: Serine/threonine-protein kinase PAK 6 (Homo sapiens) (UniProt Q9NQU5); assay: Binding affinity to wild-type human partial length PAK6 (N298 to C681 residues) expressed in bacterial expression system assessed as remaining unbound target protein level at 1000 nM by Kinomescan method relative to control
[17] = target: Receptor-interacting serine/threonine-protein kinase 2 (Homo sapiens) (UniProt O43353); assay: Binding affinity to wild-type human partial length RIPK2 (M1 to K310 residues) expressed in bacterial expression system assessed as remaining unbound target protein level at 1000 nM by Kinomescan method relative to control
A-431 = assay: Antiproliferative activity against human A431 cells after 72 hrs by Celltiter-Glo assay; type: functional; conditions: A-431, 72 h; summary of the method: as §4
SK-N-BE(2)-M17 = assay: Antiproliferative activity against human BE(2)-M17 cells after 72 hrs by Celltiter-Glo assay; type: functional; conditions: SK-N-BE(2)-M17, 72 h; summary of the method: as §4
[18] = target: MAP kinase-interacting serine/threonine-protein kinase 1 (Homo sapiens) (UniProt Q9BUB5); assay: Binding affinity to wild-type human full length MKNK1 (M1 to L424 residues) expressed in mammalian expression system assessed as remaining unbound target protein level at 1000 nM by Kinomescan method relative to control; summary of the method: as §3
[19] = target: Serine/threonine-protein kinase OSR1 (Homo sapiens) (UniProt O95747); assay: Binding affinity to wild-type human full length OSR1 (M1 to S527 residues) expressed in mammalian expression system assessed as remaining unbound target protein level at 1000 nM by Kinomescan method relative to control; summary of the method: as §3

Sequence of Cyclin-dependent kinase 5 (Homo sapiens) (Q00535 whole entry, looked up, the tested form may be a part): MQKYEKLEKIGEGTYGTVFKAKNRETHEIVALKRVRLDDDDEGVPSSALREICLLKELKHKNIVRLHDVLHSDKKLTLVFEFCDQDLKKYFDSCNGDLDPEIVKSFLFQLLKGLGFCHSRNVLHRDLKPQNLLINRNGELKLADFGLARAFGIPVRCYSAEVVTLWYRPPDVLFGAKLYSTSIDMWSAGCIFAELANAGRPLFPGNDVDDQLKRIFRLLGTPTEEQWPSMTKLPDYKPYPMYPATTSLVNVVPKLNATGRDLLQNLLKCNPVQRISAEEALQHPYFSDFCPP
Sequence of Mitogen-activated protein kinase kinase kinase 19 (Homo sapiens) (Q56UN5 whole entry, the tested form may be a part): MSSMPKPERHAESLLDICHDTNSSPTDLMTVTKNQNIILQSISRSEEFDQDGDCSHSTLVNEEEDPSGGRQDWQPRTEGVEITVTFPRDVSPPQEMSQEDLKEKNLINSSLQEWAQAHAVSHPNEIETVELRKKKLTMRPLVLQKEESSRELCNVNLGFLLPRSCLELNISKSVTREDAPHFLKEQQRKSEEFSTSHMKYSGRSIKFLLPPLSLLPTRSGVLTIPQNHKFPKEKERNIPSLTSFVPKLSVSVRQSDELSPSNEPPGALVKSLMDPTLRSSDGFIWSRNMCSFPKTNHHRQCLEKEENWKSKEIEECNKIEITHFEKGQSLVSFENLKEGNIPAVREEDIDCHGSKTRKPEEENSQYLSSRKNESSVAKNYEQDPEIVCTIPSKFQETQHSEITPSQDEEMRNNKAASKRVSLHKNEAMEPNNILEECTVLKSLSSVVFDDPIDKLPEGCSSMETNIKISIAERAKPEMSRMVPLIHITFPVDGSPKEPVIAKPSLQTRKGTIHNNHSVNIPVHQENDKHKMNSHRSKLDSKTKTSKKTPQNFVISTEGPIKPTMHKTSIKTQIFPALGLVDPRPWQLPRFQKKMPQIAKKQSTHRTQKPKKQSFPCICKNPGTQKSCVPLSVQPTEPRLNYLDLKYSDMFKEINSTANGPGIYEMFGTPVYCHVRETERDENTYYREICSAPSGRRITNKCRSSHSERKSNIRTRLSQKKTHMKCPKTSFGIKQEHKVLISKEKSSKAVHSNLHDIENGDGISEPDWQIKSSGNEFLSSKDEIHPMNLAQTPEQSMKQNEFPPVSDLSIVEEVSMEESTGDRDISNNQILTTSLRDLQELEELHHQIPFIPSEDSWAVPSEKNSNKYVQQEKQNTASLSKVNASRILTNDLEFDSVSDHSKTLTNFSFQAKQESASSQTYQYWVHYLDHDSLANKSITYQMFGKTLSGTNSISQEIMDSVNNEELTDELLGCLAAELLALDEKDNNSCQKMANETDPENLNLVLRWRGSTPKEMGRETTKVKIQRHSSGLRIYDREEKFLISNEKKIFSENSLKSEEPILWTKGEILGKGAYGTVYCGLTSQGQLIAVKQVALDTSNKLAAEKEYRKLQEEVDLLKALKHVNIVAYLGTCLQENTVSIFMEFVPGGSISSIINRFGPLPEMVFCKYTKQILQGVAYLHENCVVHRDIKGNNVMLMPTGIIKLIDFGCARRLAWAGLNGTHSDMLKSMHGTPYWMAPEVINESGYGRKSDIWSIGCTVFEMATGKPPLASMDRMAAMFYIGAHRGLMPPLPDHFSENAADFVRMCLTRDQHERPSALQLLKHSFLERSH
Sequence of Ephrin type-A receptor 5 (Homo sapiens) (P54756 whole entry, the tested form may be a part): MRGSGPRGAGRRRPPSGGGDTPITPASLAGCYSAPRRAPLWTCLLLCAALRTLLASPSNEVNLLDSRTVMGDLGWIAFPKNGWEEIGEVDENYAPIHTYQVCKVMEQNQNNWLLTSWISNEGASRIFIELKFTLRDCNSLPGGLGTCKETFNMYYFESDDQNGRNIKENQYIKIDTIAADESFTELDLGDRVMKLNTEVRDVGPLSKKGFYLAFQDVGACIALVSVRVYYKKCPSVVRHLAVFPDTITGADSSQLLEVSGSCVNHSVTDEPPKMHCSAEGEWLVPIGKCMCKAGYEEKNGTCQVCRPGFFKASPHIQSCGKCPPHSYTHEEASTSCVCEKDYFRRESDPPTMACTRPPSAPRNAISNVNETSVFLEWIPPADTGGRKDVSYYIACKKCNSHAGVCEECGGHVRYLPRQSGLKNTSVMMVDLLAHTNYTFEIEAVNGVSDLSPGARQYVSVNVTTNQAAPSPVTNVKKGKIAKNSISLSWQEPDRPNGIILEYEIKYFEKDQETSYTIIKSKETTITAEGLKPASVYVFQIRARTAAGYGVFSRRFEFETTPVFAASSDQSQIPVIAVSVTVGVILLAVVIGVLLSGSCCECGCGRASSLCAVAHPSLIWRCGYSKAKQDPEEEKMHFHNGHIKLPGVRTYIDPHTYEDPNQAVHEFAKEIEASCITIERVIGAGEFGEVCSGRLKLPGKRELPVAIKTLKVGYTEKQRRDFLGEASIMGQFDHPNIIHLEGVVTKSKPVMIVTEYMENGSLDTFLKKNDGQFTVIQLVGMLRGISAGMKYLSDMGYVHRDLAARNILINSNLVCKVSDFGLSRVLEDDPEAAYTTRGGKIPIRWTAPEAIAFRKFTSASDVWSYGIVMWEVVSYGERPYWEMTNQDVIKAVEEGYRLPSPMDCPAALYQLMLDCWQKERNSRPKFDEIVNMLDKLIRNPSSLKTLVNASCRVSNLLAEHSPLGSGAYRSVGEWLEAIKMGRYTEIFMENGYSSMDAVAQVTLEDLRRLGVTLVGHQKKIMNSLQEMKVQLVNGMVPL
Sequence of Calcium/calmodulin-dependent protein kinase type 1B (Homo sapiens) (Q6P2M8 whole entry, the tested form may be a part): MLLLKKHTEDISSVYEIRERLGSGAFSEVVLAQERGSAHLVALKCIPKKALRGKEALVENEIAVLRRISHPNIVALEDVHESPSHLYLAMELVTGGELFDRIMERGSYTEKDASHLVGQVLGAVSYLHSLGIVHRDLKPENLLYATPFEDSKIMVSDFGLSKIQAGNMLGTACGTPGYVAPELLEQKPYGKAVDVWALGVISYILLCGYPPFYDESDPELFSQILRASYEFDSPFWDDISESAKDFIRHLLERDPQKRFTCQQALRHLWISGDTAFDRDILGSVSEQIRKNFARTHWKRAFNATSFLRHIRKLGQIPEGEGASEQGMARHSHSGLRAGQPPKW
Sequence of Mitogen-activated protein kinase 11 (Homo sapiens) (Q15759 whole entry, the tested form may be a part): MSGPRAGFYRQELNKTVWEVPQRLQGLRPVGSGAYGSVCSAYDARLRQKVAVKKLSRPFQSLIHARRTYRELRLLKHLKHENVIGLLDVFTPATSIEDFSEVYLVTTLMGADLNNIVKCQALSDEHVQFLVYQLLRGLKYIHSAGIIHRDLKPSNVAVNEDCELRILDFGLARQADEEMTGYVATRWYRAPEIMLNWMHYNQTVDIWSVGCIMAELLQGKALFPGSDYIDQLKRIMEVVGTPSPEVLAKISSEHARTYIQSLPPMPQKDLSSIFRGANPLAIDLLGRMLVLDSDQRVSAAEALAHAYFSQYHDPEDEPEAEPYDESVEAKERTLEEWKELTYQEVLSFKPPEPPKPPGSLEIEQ
Sequence of Activin receptor type-1B (Homo sapiens) (P36896 whole entry, the tested form may be a part): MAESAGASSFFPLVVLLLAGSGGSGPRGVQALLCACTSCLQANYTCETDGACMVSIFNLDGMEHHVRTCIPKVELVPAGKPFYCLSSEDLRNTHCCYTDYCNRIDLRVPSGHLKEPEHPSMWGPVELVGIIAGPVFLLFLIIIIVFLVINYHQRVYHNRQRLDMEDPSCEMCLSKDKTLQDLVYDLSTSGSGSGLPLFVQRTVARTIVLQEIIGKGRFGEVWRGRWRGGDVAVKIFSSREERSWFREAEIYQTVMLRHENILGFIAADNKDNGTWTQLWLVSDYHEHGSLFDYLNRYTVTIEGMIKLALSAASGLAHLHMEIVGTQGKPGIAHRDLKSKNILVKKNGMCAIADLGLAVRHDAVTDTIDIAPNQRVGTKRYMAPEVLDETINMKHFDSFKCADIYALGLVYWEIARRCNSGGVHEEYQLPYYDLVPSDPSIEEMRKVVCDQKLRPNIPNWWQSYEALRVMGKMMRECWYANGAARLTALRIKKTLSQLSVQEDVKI
Sequence of MAP kinase-interacting serine/threonine-protein kinase 1 (Homo sapiens) (Q9BUB5 whole entry, looked up, the tested form may be a part): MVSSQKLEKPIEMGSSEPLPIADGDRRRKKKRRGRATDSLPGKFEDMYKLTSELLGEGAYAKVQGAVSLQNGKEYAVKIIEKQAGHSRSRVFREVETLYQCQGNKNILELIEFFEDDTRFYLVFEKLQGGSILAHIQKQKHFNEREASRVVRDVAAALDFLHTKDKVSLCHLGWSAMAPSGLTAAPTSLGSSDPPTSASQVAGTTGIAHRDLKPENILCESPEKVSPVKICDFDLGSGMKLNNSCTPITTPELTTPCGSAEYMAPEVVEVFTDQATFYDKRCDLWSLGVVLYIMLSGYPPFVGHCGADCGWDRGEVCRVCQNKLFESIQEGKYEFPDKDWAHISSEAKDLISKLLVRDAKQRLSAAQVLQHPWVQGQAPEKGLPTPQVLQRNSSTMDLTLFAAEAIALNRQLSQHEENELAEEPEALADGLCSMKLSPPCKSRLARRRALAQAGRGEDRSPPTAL
Sequence of Serine/threonine-protein kinase PAK 6 (Homo sapiens) (Q9NQU5 whole entry, looked up, the tested form may be a part): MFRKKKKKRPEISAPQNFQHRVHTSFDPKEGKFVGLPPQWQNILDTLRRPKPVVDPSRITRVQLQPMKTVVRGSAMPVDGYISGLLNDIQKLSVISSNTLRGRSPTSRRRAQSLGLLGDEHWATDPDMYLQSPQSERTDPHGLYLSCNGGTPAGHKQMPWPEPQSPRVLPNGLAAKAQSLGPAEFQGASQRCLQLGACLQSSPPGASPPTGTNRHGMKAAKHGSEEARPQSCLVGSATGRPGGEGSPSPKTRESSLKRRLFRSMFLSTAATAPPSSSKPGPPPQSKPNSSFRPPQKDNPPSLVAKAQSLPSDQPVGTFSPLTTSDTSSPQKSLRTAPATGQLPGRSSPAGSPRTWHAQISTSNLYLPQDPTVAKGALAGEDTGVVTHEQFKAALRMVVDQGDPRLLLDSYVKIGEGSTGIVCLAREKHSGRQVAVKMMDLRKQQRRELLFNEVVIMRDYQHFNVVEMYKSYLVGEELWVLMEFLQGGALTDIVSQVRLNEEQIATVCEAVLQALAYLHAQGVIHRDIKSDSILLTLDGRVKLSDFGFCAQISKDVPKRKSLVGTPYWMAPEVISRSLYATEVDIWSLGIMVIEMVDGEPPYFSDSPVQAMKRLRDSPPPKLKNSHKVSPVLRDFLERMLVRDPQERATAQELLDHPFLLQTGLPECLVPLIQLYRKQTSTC

In the case of COCCN[C@H]1CC[C@H](Nc2cc(-c3csc(NCC4(C#N)CCOCC4)n3)c(Cl)cn2)CC1, the Activity [1] is reported as 85%, the Activity (Homo sapiens) is reported as “Dose-dependent effect” and the Activity [2] is reported as 100%. The Activity [3] was 92%, the Activity (MV4-11 [4]) was “inactive” and the AUC(0-t) [5] was 3940 ng·h/mL. For the same molecule, the Activity [6] was 72%, the Activity [7] was 100% and the Activity [8] was 97%. The GI50 (MV4-11 [9]) was 12 nM, the Cmax [10] was 329 ng/mL and the Activity [11] was 94%. The Activity [12] was 97%, the Activity [13] was 96% and the Activity [14] was 81%. It also gave an MRT last [15] of 3.59 h, an Activity [16] of 92% and an Activity [17] of 96%. The GI50 (A-431) was 19 nM, the GI50 (SK-N-BE(2)-M17) was 34 nM and the Activity [18] was 100%. It also gave an Activity [19] of 100%.
